Converted amounts (≈) assume the structure as drawn.
Key:
Staphylococcus aureus [1] = assay: Antibacterial activity against methicillin-resistant Staphylococcus aureus USA500 assessed as inhibition of visible growth by broth microdilution method; format: functional
Staphylococcus aureus [2] = assay: Antibacterial activity against methicillin-resistant Staphylococcus aureus USA200 assessed as inhibition of visible growth by broth microdilution method; format: functional
Staphylococcus aureus [3] = assay: Antibacterial activity against methicillin-resistant Staphylococcus aureus NRS119 assessed as inhibition of visible growth by broth microdilution method; format: functional
Staphylococcus aureus [4] = assay: Antibacterial activity against methicillin-resistant Staphylococcus aureus NRS194 assessed as inhibition of visible growth by broth microdilution method; format: functional
Staphylococcus aureus [5] = assay: Antibacterial activity against methicillin-resistant Staphylococcus aureus ATCC 43300 assessed as inhibition of visible growth by broth microdilution method; format: functional
Staphylococcus aureus [6] = assay: Antibacterial activity against methicillin-resistant Staphylococcus aureus NRS107 assessed as inhibition of visible growth by broth microdilution method; format: functional
Staphylococcus aureus [7] = assay: Antibacterial activity against vancomycin-resistant Staphylococcus aureus assessed as inhibition of visible growth by broth microdilution method; format: functional
Staphylococcus aureus [8] = assay: Antibacterial activity against vancomycin-intermediate Staphylococcus aureus ATCC 700699 assessed as inhibition of visible growth by broth microdilution method; format: functional
Staphylococcus aureus [9] = assay: Antibacterial activity against vancomycin-intermediate Staphylococcus aureus HIP07256 assessed as inhibition of visible growth by broth microdilution method; format: functional
Staphylococcus aureus [10] = assay: Antibacterial activity against methicillin-resistant Staphylococcus aureus USA1100 assessed as inhibition of visible growth by broth microdilution method; format: functional
Staphylococcus aureus [11] = assay: Antibacterial activity against methicillin-resistant Staphylococcus aureus USA300 assessed as inhibition of visible growth by broth microdilution method; format: functional
Staphylococcus aureus [12] = assay: Antibacterial activity against methicillin-resistant Staphylococcus aureus USA800 assessed as inhibition of visible growth by broth microdilution method; format: functional
HeLa = assay: Cytotoxicity against human HeLa cells assessed as cell viability at 11 ug/ml by MTS assay; format: cell-based
Staphylococcus aureus [13] = assay: Antibacterial activity against methicillin-resistant Staphylococcus aureus USA400 assessed as inhibition of visible growth by broth microdilution method; format: functional
Staphylococcus aureus [14] = assay: Antibacterial activity against methicillin-resistant Staphylococcus aureus NRS108 assessed as inhibition of visible growth by broth microdilution method; format: functional
Staphylococcus aureus [15] = assay: Antibacterial activity against vancomycin-intermediate Staphylococcus aureus LIM 3 assessed as inhibition of visible growth by broth microdilution method; format: functional
Staphylococcus aureus [16] = assay: Antibacterial activity against methicillin-resistant Staphylococcus aureus USA100 assessed as inhibition of visible growth by broth microdilution method; format: functional
Staphylococcus aureus [17] = assay: Antibacterial activity against methicillin-resistant Staphylococcus aureus USA700 assessed as inhibition of visible growth by broth microdilution method; format: functional
Staphylococcus aureus [18] = assay: Antibacterial activity against methicillin-resistant Staphylococcus aureus USA1000 assessed as inhibition of visible growth by broth microdilution method; format: functional
Staphylococcus aureus [19] = assay: Bactericidal activity against methicillin-resistant Staphylococcus aureus USA300 assessed as time required to complete elimination of bacteria by 3-log10 by time-kill assay; format: functional
In short: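 Viable counts (CFU) followed over a 12-hour window; endpoint is a 3-log10 fall in CFU.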

[20] = Aqueous solubility of compound in phosphate buffer assessed as solubility limit after 2 hrs by turbidity analysis; format: physicochemical

Compound | MIC (Staphylococcus aureus [1]) | MIC (Staphylococcus aureus [2]) | MIC (Staphylococcus aureus [3]) | MIC (Staphylococcus aureus [4]) | MIC (Staphylococcus aureus [5]) | MIC (Staphylococcus aureus [6]) | MIC (Staphylococcus aureus [7]) | MIC (Staphylococcus aureus [8]) | MIC (Staphylococcus aureus [9]) | MIC (Staphylococcus aureus [10]) | MIC (Staphylococcus aureus [11]) | MIC (Staphylococcus aureus [12]) | Activity (HeLa) | MIC (Staphylococcus aureus [13]) | MIC (Staphylococcus aureus [14]) | MIC (Staphylococcus aureus [15]) | MIC (Staphylococcus aureus [16]) | MIC (Staphylococcus aureus [17]) | MIC (Staphylococcus aureus [18]) | Time (Staphylococcus aureus [19]) | further results
C/C(=N\NC(=N)N)c1sc(-c2ccc(C(C)(C)C)cc2)nc1C | 1.3 µg/mL (≈ 3.95 µM) | 2.6 µg/mL (≈ 7.89 µM) | 1.9 µg/mL (≈ 5.77 µM) | 2.6 µg/mL (≈ 7.89 µM) | 1.9 µg/mL (≈ 5.77 µM) | 1 µg/mL (≈ 3.04 µM) | 1.6 µg/mL (≈ 4.86 µM) | 1.6 µg/mL (≈ 4.86 µM) | 1.9 µg/mL (≈ 5.77 µM) | 1.9 µg/mL (≈ 5.77 µM) | 1.3 µg/mL (≈ 3.95 µM) | 1.3 µg/mL (≈ 3.95 µM) | Non-toxic | 1.9 µg/mL (≈ 5.77 µM) | 1.9 µg/mL (≈ 5.77 µM) | 1.6 µg/mL (≈ 4.86 µM) | 1.3 µg/mL (≈ 3.95 µM) | – | – | – | –
C/C(=N\NC(=N)N)c1sc(-c2ccc3ccccc3c2)nc1C | 2.6 µg/mL (≈ 8.04 µM) | 2.6 µg/mL (≈ 8.04 µM) | 3.8 µg/mL (≈ 11.7 µM) | 1.9 µg/mL (≈ 5.87 µM) | 3.8 µg/mL (≈ 11.7 µM) | 1.9 µg/mL (≈ 5.87 µM) | – | 3.2 µg/mL (≈ 9.89 µM) | 2.6 µg/mL (≈ 8.04 µM) | – | – | – | Non-toxic | – | 1.9 µg/mL (≈ 5.87 µM) | – | – | 2.6 µg/mL (≈ 8.04 µM) | – | – | –
C/C(=N\NC(=N)N)c1sc(-c2ccc(C3=CCCCC3)cc2)nc1C | 1 µg/mL (≈ 2.83 µM) | 1 µg/mL (≈ 2.83 µM) | 0.6 µg/mL (≈ 1.7 µM) | 0.8 µg/mL (≈ 2.26 µM) | 1.2 µg/mL (≈ 3.39 µM) | 0.6 µg/mL (≈ 1.7 µM) | 1.2 µg/mL (≈ 3.39 µM) | 0.5 µg/mL (≈ 1.41 µM) | 0.8 µg/mL (≈ 2.26 µM) | – | 1.2 µg/mL (≈ 3.39 µM) | 0.8 µg/mL (≈ 2.26 µM) | Non-toxic | – | 1.7 µg/mL (≈ 4.81 µM) | 0.8 µg/mL (≈ 2.26 µM) | 1 µg/mL (≈ 2.83 µM) | 1.2 µg/mL (≈ 3.39 µM) | 0.8 µg/mL (≈ 2.26 µM) | – | –
C/C(=N\NC(=N)N)c1sc(-c2ccc(C3CCCCC3)cc2)nc1C | 0.9 µg/mL (≈ 2.53 µM) | 1.2 µg/mL (≈ 3.38 µM) | 0.7 µg/mL (≈ 1.97 µM) | 0.7 µg/mL (≈ 1.97 µM) | 1.5 µg/mL (≈ 4.22 µM) | 0.6 µg/mL (≈ 1.69 µM) | 1.5 µg/mL (≈ 4.22 µM) | 0.7 µg/mL (≈ 1.97 µM) | 0.7 µg/mL (≈ 1.97 µM) | 0.7 µg/mL (≈ 1.97 µM) | 0.7 µg/mL (≈ 1.97 µM) | 0.7 µg/mL (≈ 1.97 µM) | Non-toxic | 0.7 µg/mL (≈ 1.97 µM) | 1.5 µg/mL (≈ 4.22 µM) | 0.5 µg/mL (≈ 1.41 µM) | 0.7 µg/mL (≈ 1.97 µM) | 1.5 µg/mL (≈ 4.22 µM) | 0.9 µg/mL (≈ 2.53 µM) | 6 h | –
COC(=O)[C@H]1[C@H]2C[C@@H]3c4[nH]c5cc(OC)ccc5c4CCN3C[C@H]2C[C@@H](OC(=O)c2cc(OC)c(OC)c(OC)c2)[C@@H]1OC [RESERPINE] | – | – | – | – | – | – | – | – | – | – | – | – | – | – | – | – | – | – | – | – | solubility kinetic at 2 h [20]: 31.3 µM (≈ 19.1 µg/mL)
CN[C@H](CC(C)C)C(=O)N[C@H]1C(=O)N[C@@H](CC(N)=O)C(=O)N[C@H]2C(=O)N[C@H]3C(=O)N[C@H](C(=O)N[C@H](C(=O)O)c4cc(O)cc(O)c4-c4cc3ccc4O)[C@H](O)c3ccc(c(Cl)c3)Oc3cc2cc(c3O[C@@H]2O[C@H](CO)[C@@H](O)[C@H](O)[C@H]2O[C@H]2C[C@](C)(N)[C@H](O)[C@H](C)O2)Oc2ccc(cc2Cl)[C@H]1O [VANCOMYCIN] | – | 0.4 µg/mL (≈ 0.276 µM) | – | – | – | – | – | – | – | – | – | – | – | – | – | – | – | – | – | 12 h | –

From ChEMBL document CHEMBL3124870, “Discovery and characterization of potent thiazoles versus methicillin- and vancomycin-resistant Staphylococcus aureus” (J Med Chem, 2014)
